Measured values from the array DNA melting data of Ke et al. (doi:10.1101/2024.01.08.574731).

What was measured:
[1] = folding enthalpy; higher = less favourable; fluorescence melt of hairpins on a sequencing array, two-state fit; details: sodium 0.088 M
Method in brief: (§1)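 Cy3 fluorescence of library hairpins on a sequenced MiSeq flow cell, with annealed Cy3 and quencher oligos, was imaged in 50 mM Na-HEPES pH 8.0, 25 mM NaCl in 2.5 °C steps up to 60 °C. Signals were normalised to pre-quench Cy3 and to control variants. Melting temperature and folding enthalpy came from bootstrapped two-state fits, inverse-variance combined over four replicates. Fitted temperatures were raised by 9.35 °C to match UV melts.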

[2] = melting temperature; fluorescence melt of hairpins on a sequencing array, two-state fit, raised by 9.35 °C to match UV melts; details: sodium 0.088 M
Method in brief: as §1

Sequence | folding enthalpy [1] [kcal/mol] | Tm [2] [°C]
GACGACGAAAGTCAGTC ((((((....))).))) | -24.9 | 54.1
GACGACGAAAGTCCGGTC ((((((....)))..))) | -18 | 39.3
GACGACGAAAGTCTTGTC ((((((....)))..))) | -16.2 | 40.3
GACGACGCGAAAGCGGTC (((..(((....)))))) | -11.5 | 47
GACGAGGCGAAAGCCGTC (((..(((....)))))) | -8.76 | 51.5
GACGAGGGAAACCCCGTC ((((.((....)).)))) | -31.4 | 51
GACGATGCGAAAGCAGTC (((..(((....)))))) | -16.9 | 44
GACGATGGAAACATTGTC (((.(((....))).))) | -35.2 | 47.1
GACGATGGAAACGTCGTC (((((.(....).))))) | -35.1 | 54.5
GACGCAGGAAACCGCATC ((.((.(....).)).)) | -12.4 | 28.5
GACGCCCGAAAGGGAGTC (((.(((....))).))) | -32.8 | 66.7
GACGCCGAAAGGCCTGTC ((((((....)))..))) | -13.5 | 35.1
GACGCCGAAAGGCTAGTC ((((((....)))..))) | -18.1 | 46.8
GACGCCGAAAGGCTCGTC ((((((....)))..))) | -14.5 | 50
GACGCCGGAAACGACGCC (.((.((....)).)).) | -21.7 | 39.7
GACGCGCCGAAAGGCGTC (((..(((....)))))) | -6.51 | 37.7
GACGCGCGAAAGCGGTC (((.(((....)))))) | -14 | 55
GACGCTGCGAAAGCAGTC (((..(((....)))))) | -8.26 | 37.2
GACGCTGGAAACAGCACC (..((((....))))..) | -11.1 | 30
GACGCTGGAAACGGCGTC (((((.(....).))))) | -44.2 | 64.9
GACGGAACGAAAGTTGTC (((..(((....)))))) | -19.2 | 30.7
GACGGACGAAAGTCGTC (((.(((....)))))) | -27.3 | 55.6
GACGGACGAAAGTCTGTC (((.(((....))).))) | -35.3 | 60.5

Sequence | folding enthalpy [1] [kcal/mol] | Tm [2] [°C]
GACGGCCGAAAGGCGTC (((.(((....)))))) | -20.6 | 64.8
GACGGCGAAAGCCCCGTC ((((((....)))..))) | -15.8 | 42.8
GACGGCGAAAGCCTGGTC ((((((....)))..))) | -15.1 | 49.9
GACGGCGGAAACGCCACC (..((((....))))..) | -9.98 | 26.9
GACGGGACGAAAGTCGTC (((..(((....)))))) | -17.1 | 45.8
GACGGGGGAAACTCCGTC (((((.(....).))))) | -37.9 | 58.1
GACGGTGGAAACATCGTC ((((.((....)).)))) | -43.6 | 53.7
GACGTAGGAAACCACGTC (((((.(....).))))) | -29.5 | 47.2
GACGTAGGAAACTACACC (..((((....))))..) | -10.2 | 25.2
GACGTAGGAAACTATGTC (((.(((....))).))) | -30 | 43.9
GACGTAGGAAACTGTGTC (((..((....))..))) | -9.59 | 25.7
GACGTCCCGAAAGGGGTC (((..(((....)))))) | -10.9 | 39.9
GACGTCCGAAAGGAGTC (((.(((....)))))) | -24 | 49
GACGTCGCGAAAGCGGTC (((..(((....)))))) | -11.5 | 39.3
GACGTCGGAAACGACATC ((.((((....)))).)) | -12.7 | 37.2
GACGTCGGAAACGGCGTC ((((.((....)).)))) | -46.9 | 62.3
GACGTGCGAAAGCATGTC (((.(((....))).))) | -35.2 | 65.1
GACGTGGCGAAAGCCGTC (((..(((....)))))) | -16.5 | 50.4
GACGTGGGAAACTGCGTC ((((..(....)..)))) | -24.6 | 47.6
GACGTTGGAAACAACATC ((.((((....)))).)) | -16.8 | 32.4
GACGTTGGAAACGACGTC (((((.(....).))))) | -35.1 | 55.8
GACTAACGAAAGTTGGTC (((.(((....))).))) | -40.4 | 51.3
GACTAAGGAAACTTAGTC (((((((....))))))) | -35.1 | 52.5

Sequence | folding enthalpy [1] [kcal/mol] | Tm [2] [°C]
GACTAAGGAAACTTGGTC (((.(((....))).))) | -30.1 | 39.3
GACTACCGAAAGGTGTC (((.(((....)))))) | -21.6 | 49.6
GACTACGAAAGTAATGTC ((((((....)))..))) | -15.7 | 34.3
GACTACGAAAGTAGCGTC ((((((....)))..))) | -12.7 | 43.8
GACTAGCGAAAGCTCGTC (((.(((....))).))) | -19.1 | 48
GACTAGCGAAAGCTGTC (((.(((....)))))) | -19.6 | 50.3
GACTAGGAAACTAGTC ((((((....)))))) | -34 | 50.8
GACTCACGAAAGTGCGTC (((.(((....))).))) | -32.8 | 50.6
GACTCAGGAAACCGAGTC (((((.(....).))))) | -29.8 | 46.2
GACTCCCCGAAAGGGGTC (((..(((....)))))) | -7.79 | 31.4
GACTCCCGAAAGGGGGTC (((.(((....))).))) | -33.4 | 63.7
GACTCCGAAAGGACTGTC ((((((....)))..))) | -15.7 | 32.7
GACTCCGAAAGGAGCGTC ((((((....)))..))) | -13.4 | 49.9
GACTCCGAAAGGATAGTC ((((((....)))..))) | -22.5 | 41.5
GACTCCGAAAGGATCGTC ((((((....)))..))) | -23.3 | 42.1
GACTCTACGAAAGTAGTC (((..(((....)))))) | -10.9 | 30.1
GACTCTGGAAACAGGGTC (((.(((....))).))) | -30.7 | 49.4
GACTGACCGAAAGGTGTC (((..(((....)))))) | -16.9 | 41.4
GACTGACGAAAGTCGGTC (((.(((....))).))) | -37.2 | 62
GACTGACGAAAGTCGTC (((.(((....)))))) | -14.2 | 52.6
GACTGCCGAAAGGCCGTC (((.(((....))).))) | -25 | 53.4
GACTGCGAAAGCAAGGTC ((((((....)))..))) | -15.3 | 45.1
GACTGCGAAAGCACGTC ((((((....))).))) | -15.8 | 56.4

Sequence | folding enthalpy [1] [kcal/mol] | Tm [2] [°C]
GACTGCGGAAACGCAATC ((.((((....)))).)) | -15.4 | 38
GACTGCGGAAACGTGGTC (((..((....))..))) | -32.8 | 46.5
GACTGGCGAAAGCCCGTC (((.(((....))).))) | -18.9 | 49.1
GACTGTGGAAACGTAGTC ((((..(....)..)))) | -17.5 | 34.8
GACTTAGGAAACCAAGTC (((((.(....).))))) | -30.6 | 36
GACTTAGGAAACTAAGCC (.(((((....))))).) | -21.9 | 34.2
GACTTCCGAAAGGATGTC (((.(((....))).))) | -40.7 | 52.8
GACTTCGGAAACAAAGTC (((((.(....).))))) | -25.6 | 34
GACTTCGGAAACGGAGTC ((((.((....)).)))) | -39 | 49.4
GACTTGAAAAAGTC (((((....))))) | -26.7 | 44.5
GACTTGCGAAAGCAGGTC (((.(((....))).))) | -34.6 | 60
GACTTGGAAACAAGTC ((((((....)))))) | -38.5 | 54.2
GACTTGGGAAACTGAGTC ((((..(....)..)))) | -32 | 33.5
GACTTTACGAAAGTAGTC (((..(((....)))))) | -12.9 | 33.3
GACTTTCCGAAAGGAGTC (((..(((....)))))) | -13 | 29.6
GACTTTGAAAAAAGTC ((((((....)))))) | -40.6 | 48.6
GACTTTGGAAACAAAGCC (.(((((....))))).) | -22.4 | 39
GAGAAAACGAAAGTTCTC (((..(((....)))))) | -19.4 | 30.8
GAGAAACCGAAAGGTCTC (((..(((....)))))) | -16.8 | 34.1
GAGAAACGAAAGTTGCTC (((.(((....))).))) | -28 | 48.8
GAGAACCCGAAAGGGCTC (((..(((....)))))) | -13.9 | 34.9
GAGAACCGAAAGGTCTC (((.(((....)))))) | -20.6 | 48.1
